# Results as given in the EternaBench riboswitch data.
# How the values were obtained:
# MS2 coat protein [1] = assay: apparent Kd, MS2 coat protein; higher = weaker binding; RNA-MaP array; tryptophan 2.4 mM where present
# How it was run: (§1)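 Stalled E. coli RNA polymerase transcribed each design on Illumina sequencing-chip clusters. The clusters were titrated with SNAP-549-labelled MS2 coat protein, starting at 0.7 or 1.5 nM and doubling up to 3 µM, first without ligand and then with constant ligand, in 100 mM Tris-HCl pH 7.5, 80 mM KCl, 4 mM MgCl2, BSA, DTT, yeast tRNA and Tween-20. Green signal was normalised to red-channel RNA signal and to the control-cluster median Fmax. The apparent Kd is the median of filtered binding-curve fits made for each cluster.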
# MS2 coat protein [2] = assay: apparent Kd, MS2 coat protein; higher = weaker binding; RNA-MaP array; theophylline 2 mM where present
# How it was run: as §1
# [3] = designed as: OFF switch for tryptophan, no ligand
# [4] = ligand present: tryptophan, designed as: OFF switch for tryptophan
# [5] = designed as: ON switch for tryptophan, no ligand
# [6] = ligand present: tryptophan, designed as: ON switch for tryptophan
# [7] = designed as: OFF switch for theophylline, no ligand
# [8] = ligand present: theophylline, designed as: OFF switch for theophylline
# [9] = designed as: ON switch for theophylline, no ligand
# [10] = ligand present: theophylline, designed as: ON switch for theophylline
sequence,measurement,setting,value
GCGACCCUGAGAUCCUACGUAACGUGAACACGAGGACCGGUACGGCCGCCACUCGAGAGAACAUGAGGAUCACCCAUGUCUGAGC,apparent Kd,MS2 coat protein [1]; [3],32.9 nM
same,apparent Kd,MS2 coat protein [1]; [4],88.5 nM
UCGGGCAGAGCGGCCGCCACUGUAUGGCGUGCGGAUGACGGAACAUGAGGAUCACCCAUGUUGUUUAGGACCGGGCUUGCCGCGA,apparent Kd,MS2 coat protein [1]; [3],11.2 nM
same,apparent Kd,MS2 coat protein [1]; [4],13.2 nM
GUUAUAUACUCGGCCGCCACUGAGAGAGUCAUGUAAACAUGAGGAUCACCCAUGUAAUAUAUAUACAGGACCGGGAGUAUGGUAA,apparent Kd,MS2 coat protein [1]; [3],14.3 nM
same,apparent Kd,MS2 coat protein [1]; [4],13.5 nM
AAUGGCCGUACCGGAAGGGUGAUCCUCAAACGAGGACCGGUACGGCCGCCACUCGAUAACAUGAGGAUCACCCAUGUAAUACAUA,apparent Kd,MS2 coat protein [1]; [3],366 nM
same,apparent Kd,MS2 coat protein [1]; [4],318 nM
GUGUGGAGCUCGGCCGCCACUCAAACAUGAGGAUCACCCAUGUAAAACAUGAGGAUCACCCAUGUGAGGACCGGGAGAAACACGA,apparent Kd,MS2 coat protein [1]; [3],338 nM
same,apparent Kd,MS2 coat protein [1]; [4],404 nM
GACGAUAUGAUACGUCAGCAAUCCUCGAAACGAGGACCGGUACGGCCGCCACUCGAGUGAUACACAUGAGGAUCACCCAUGUACC,apparent Kd,MS2 coat protein [1]; [3],39.3 nM
same,apparent Kd,MS2 coat protein [1]; [4],53.2 nM
AGUUCCAGGUCGGCCGCCACUGGCAUGGCCGGUCCUCGGACUUACAUGAGGAUCACCCAUGUGAACAGGACCGGGACCGCAUGGG,apparent Kd,MS2 coat protein [1]; [3],38.3 nM
same,apparent Kd,MS2 coat protein [1]; [4],48.2 nM
GCAUCCUAGUCGGCCGCCACUGGUAUCAACACCUUCACCCGUGUGCACAUGAGGAUCACCCAUGUUAGGACCGGGACUAGGAUGC,apparent Kd,MS2 coat protein [1]; [5],8.4 nM
same,apparent Kd,MS2 coat protein [1]; [6],8.5 nM
CUACAUUUGUAGAAACCGGUCAACAUUAUUCGAGGACCGGUACGGCCGCCACUCGUAUAUUUUUAUACAUGAGGAUCACCCAUGU,apparent Kd,MS2 coat protein [1]; [5],12 nM
same,apparent Kd,MS2 coat protein [1]; [6],11.4 nM
AUCAUAAUAGACUCGUUUGAUUAUAUGGAACGAGGACCGGUACGGCCGCCACUCGUGAUUUACAUGAGGAUCACCCAUGUUAGCA,apparent Kd,MS2 coat protein [1]; [3],15.7 nM
same,apparent Kd,MS2 coat protein [1]; [4],13.9 nM
AGCACUGUGGCGGCCGCCACUACAUAUAGGGUGGUCAGGCCCAUAAUACAUGAGGAUCACCCAUGUAGGACCGGGCCUCAGUGCA,apparent Kd,MS2 coat protein [1]; [3],15 nM
same,apparent Kd,MS2 coat protein [1]; [4],14.8 nM
UACUUGCUGACGGCCGCCACUAGAACAUGAGGAUCACCCAUGUAGGUCCUAGAUUCCUCAUGAACUAGGACCGGGUCAGCAAGAU,apparent Kd,MS2 coat protein [1]; [3],52.6 nM
same,apparent Kd,MS2 coat protein [1]; [4],12.4 nM
UAAUCAGUGCCGGUUCUCGGAUCCUCAUGUCGAGGACCGGUACGGCCGCCACUCGAAACAUGAGGAUCACCCAUGUAAUAAUAAU,apparent Kd,MS2 coat protein [1]; [3],89.6 nM
same,apparent Kd,MS2 coat protein [1]; [4],65.8 nM
UAUAUAUAUCACUAACUGUUGUGGACGUCUCGAGGACCGGUACGGCCGCCACUCGGGCGGCCUCACAUGAGGAUCACCCAUGUCC,apparent Kd,MS2 coat protein [1]; [3],125 nM
same,apparent Kd,MS2 coat protein [1]; [4],110 nM
GGAUAGGACACGGCCGCCACUGCCUAGGAUACUAGAAACAUUUCCUCACAUGAGGAUCACCCAUGUAGGACCGGGUGUCCUAUCG,apparent Kd,MS2 coat protein [1]; [3],134 nM
same,apparent Kd,MS2 coat protein [1]; [4],267 nM
CUUGACAUGAGGAUCACCCAUGUUGGUAAACGAGGACCGGUACGGCCGCCACUCGGUUACGUGUAGUACCGGUAAGAUCCAGGGU,apparent Kd,MS2 coat protein [1]; [5],29.3 nM
same,apparent Kd,MS2 coat protein [1]; [6],27.1 nM
GUCCAAAGGUCGGCCGCCACUGUAGGAUGUGUUCUUUCACAUGAGGAUCACCCAUGUUGUUAUUAUAGGACCGGGAUUGUAGGAC,apparent Kd,MS2 coat protein [1]; [3],20.5 nM
same,apparent Kd,MS2 coat protein [1]; [4],18.5 nM
AAUGUCGGAUCGGCCGCCACUGGUUGGCCCUGUGUACAUGAGGAUCACCCAUGUCCAUCCCAAACCAGGACCGGGAUCUUUAUGU,apparent Kd,MS2 coat protein [1]; [5],36.1 nM
same,apparent Kd,MS2 coat protein [1]; [6],13 nM
AUAAUAAUCCUCAUGUAAGGUCCUCGAUAACGAGGACCGGUACGGCCGCCACUCGAACAUGAGGAUCACCCAUGUACGAGGACCA,apparent Kd,MS2 coat protein [1]; [5],42.5 nM
same,apparent Kd,MS2 coat protein [1]; [6],32.6 nM
ACGAACGAUAGUGAUACCAGACGAACAUGAGGAUCACCCAUGUUAUACACAUGGUUUAUUGUCCCUUGGCAGCACUUUAAGUUCG,apparent Kd,MS2 coat protein [2]; [7],147 nM
same,apparent Kd,MS2 coat protein [2]; [8],89.6 nM
AGCGCUAUGCAUGAUACCAGCUACAUGAGGAUCACCCAUGUGCGUCAGAAAUGACUGUGUAGCCCUUGGCAGCAUAAAGCAUGUA,apparent Kd,MS2 coat protein [2]; [7],19.1 nM
same,apparent Kd,MS2 coat protein [2]; [8],46.3 nM
UCGUGUAUAACGGAUACCAGUGAGAAGGAUACAUGAGGAUCACCCAUGUGAGUUGAUCCACACCCUUGGCAGCUGUAUAUAUCUA,apparent Kd,MS2 coat protein [2]; [9],194 nM
same,apparent Kd,MS2 coat protein [2]; [10],1100 nM
GGAUUCAACUCGGCCGCCACUGGUGAUCCUAAUGUACAUGAGGAUCACCCAUGUACAUGAGAAUAUAGGACCGGGAGAUAAGUUA,apparent Kd,MS2 coat protein [1]; [5],29 nM
same,apparent Kd,MS2 coat protein [1]; [6],24.2 nM
UAAAACAUGAGGAUCACCCAUGUAAAUGAUACCAGAGUGAUGAUCCUCCCUUGGCAGCAUAACGCUGAUUGGAAACAAUCAGCGA,apparent Kd,MS2 coat protein [2]; [9],130 nM
same,apparent Kd,MS2 coat protein [2]; [10],243 nM
AGCACGGUGAUGGUAGCCGGACGCUAGGUACGAGGACCGGUACGGCCGCCACUCGAAGUCCUACGACAUGAGGAUCACCCAUGUA,apparent Kd,MS2 coat protein [1]; [5],53.5 nM
same,apparent Kd,MS2 coat protein [1]; [6],40.5 nM
GGAAAAGAAAGAAAAGAAAUCCCUCCCUCCCGAGGACCGGUACGGCCGCCACUCGCCCUCCCUCCCACAUGAGGAUCACCCAUGU,apparent Kd,MS2 coat protein [1]; [3],23.5 nM
same,apparent Kd,MS2 coat protein [1]; [4],23.4 nM
UGUCAUGGAAACAUGACAGGUUCUACCGGUCGAGGACCGGUACGGCCGCCACUCGAUUGGUGGCACAUGAGGAUCACCCAUGUUA,apparent Kd,MS2 coat protein [1]; [5],25.2 nM
same,apparent Kd,MS2 coat protein [1]; [6],25.2 nM
ACAUGAGGAUCACCCAUGUCUGCCACUGAUACCAGCGGAUGCCAACGCCCUUGGCAGCAGAACAUGAGGAUCACCCAUGUAGGCA,apparent Kd,MS2 coat protein [2]; [9],319 nM
same,apparent Kd,MS2 coat protein [2]; [10],209 nM
AUAGUCUUGAGUGAUACCAGACUACAUGAGGAUCACCCAUGUUUCUUUUGGUUAUCAUGUGUCCCUUGGCAGCACGCAUGUAUAG,apparent Kd,MS2 coat protein [2]; [7],16.4 nM
same,apparent Kd,MS2 coat protein [2]; [8],65.8 nM
AAACAUUGCUCAGAUACCAGACAUGAGGAUCACCCAUGUACCGAGGUACCCGAAAGGAAUGUCCCUUGGCAGCUGAGCAAUGAAA,apparent Kd,MS2 coat protein [2]; [7],12 nM
same,apparent Kd,MS2 coat protein [2]; [8],129 nM
UAAACACAUGAGGAUCACCCAUGUCAUGAUACCAGUCAACAUGAGGACCCUUGGCAGCAUAAAAUGGGUAACAUGAGGAUCACCC,apparent Kd,MS2 coat protein [2]; [7],38.4 nM
same,apparent Kd,MS2 coat protein [2]; [8],112 nM
AAGGUGAUCCCAGAUACCAGCUUAACAUGAGGAUCACCCAUGUUUGGGACGAAAGUCCCGGGCCCUUGGCAGCUGGGUUGCCAAG,apparent Kd,MS2 coat protein [2]; [9],196 nM
same,apparent Kd,MS2 coat protein [2]; [10],131 nM
ACUCGGUGUUUGUUGCUCCGAGUUUAUGAUACCAGUUAGUUUUAUGGCCCUUGGCAGCAUAGGACAUGAGGAUCACCCAUGUGUU,apparent Kd,MS2 coat protein [2]; [9],31.7 nM
same,apparent Kd,MS2 coat protein [2]; [10],53.8 nM
UCACAUGAGGAUCACCCAUGUACAGGCGAUACCAGCCGUACAUUGGGCCCUUGGCAGCGCACCGAGACCUUUAUAAGCACCUCGG,apparent Kd,MS2 coat protein [2]; [9],29.5 nM
same,apparent Kd,MS2 coat protein [2]; [10],192 nM
ACAUGAGGAUCACCCAUGUGGCGUCUUGAUACCAGACGAGAAGUAGUCCCUUGGCAGCAAAUACGUGAGGAUCACACAUGUGCGA,apparent Kd,MS2 coat protein [2]; [7],23.2 nM
same,apparent Kd,MS2 coat protein [2]; [8],37.3 nM
